Assay outcomes deposited in PubChem by several laboratories.
Shown are actives, neighbours in structure and some others; about 2% of the full set was active somewhere.
IMP-1 inh – IMP-1 metallo-beta-lactamase inhibitors, primary screen, biochemical, epi-absorbance readout, Pseudomonas aeruginosa enzyme | metallo-beta-lactamase IMP-1 (Pseudomonas aeruginosa) | purified IMP-1, nitrocefin hydrolysis, epi-absorbance fluorescence | inhibition, % at 5.6 µM | 290,000 tested, 0.45% active;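 active means inhibition above the mean plus 3 SD of all compounds in the same screening run, cut at about 4.5% in these data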;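 further: 0% = IMP-1 with DMSO and 100% = DMSO wells lacking enzyme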
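assay system = purified recombinant IMP-1 metallo-beta-lactamase enzyme | schedule = 15 min preincubation plus 25 min reaction at 25 °C | signal = Epi-absorbance fluorescence, 480 nm excitation, 530 nm emission | read-out basis = percent inhibition from optical density relative to buffer-blank wells | controls = IMP-1 with DMSO as 0%, enzyme-free DMSO as 100%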
PLC-gamma1 inh – PLC-gamma1 enzyme inhibitors, primary screen, biochemical, fluorescence, purified enzyme; fluorogenic substrate; 370,000 tested, 0.84% active; inhibition, % at 12.2 µM; in the data active means inhibition above about 9.5%
Target sequence (P19174 whole entry, looked up): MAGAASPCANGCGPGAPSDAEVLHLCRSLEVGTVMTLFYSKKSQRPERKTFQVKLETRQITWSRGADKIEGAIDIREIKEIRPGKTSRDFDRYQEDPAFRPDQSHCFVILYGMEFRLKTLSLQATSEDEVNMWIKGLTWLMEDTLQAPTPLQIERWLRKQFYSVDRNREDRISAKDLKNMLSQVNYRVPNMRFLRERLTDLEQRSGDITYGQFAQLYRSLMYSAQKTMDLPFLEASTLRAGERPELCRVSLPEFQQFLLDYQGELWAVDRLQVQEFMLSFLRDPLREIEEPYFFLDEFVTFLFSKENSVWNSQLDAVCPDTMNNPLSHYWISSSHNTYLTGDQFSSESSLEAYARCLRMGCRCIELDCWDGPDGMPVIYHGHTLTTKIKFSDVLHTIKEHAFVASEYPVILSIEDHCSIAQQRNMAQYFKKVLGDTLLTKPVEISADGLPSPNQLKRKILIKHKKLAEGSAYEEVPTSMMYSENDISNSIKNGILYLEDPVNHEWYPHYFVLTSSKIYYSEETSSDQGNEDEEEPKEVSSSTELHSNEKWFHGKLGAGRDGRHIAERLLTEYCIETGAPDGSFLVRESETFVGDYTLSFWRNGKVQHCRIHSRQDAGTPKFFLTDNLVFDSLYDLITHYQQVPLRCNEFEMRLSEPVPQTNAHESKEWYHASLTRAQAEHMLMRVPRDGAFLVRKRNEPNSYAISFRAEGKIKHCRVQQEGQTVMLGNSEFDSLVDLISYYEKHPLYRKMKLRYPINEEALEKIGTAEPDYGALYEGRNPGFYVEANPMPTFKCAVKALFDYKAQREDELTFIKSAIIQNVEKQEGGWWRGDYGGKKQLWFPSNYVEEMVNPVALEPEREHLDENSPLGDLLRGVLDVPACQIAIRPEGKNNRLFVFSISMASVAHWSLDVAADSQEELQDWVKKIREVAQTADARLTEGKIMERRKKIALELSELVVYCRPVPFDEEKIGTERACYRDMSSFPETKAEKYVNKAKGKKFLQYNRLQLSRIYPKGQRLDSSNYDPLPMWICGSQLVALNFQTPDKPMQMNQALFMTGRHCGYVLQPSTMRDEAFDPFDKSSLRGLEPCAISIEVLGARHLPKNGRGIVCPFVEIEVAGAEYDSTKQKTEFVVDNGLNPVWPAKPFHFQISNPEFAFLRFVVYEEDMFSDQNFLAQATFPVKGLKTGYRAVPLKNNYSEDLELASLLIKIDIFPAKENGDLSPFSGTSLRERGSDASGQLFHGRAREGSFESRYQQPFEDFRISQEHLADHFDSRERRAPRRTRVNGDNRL
PLCb3 inh – human PLC-beta3 inhibitors, primary screen, biochemical, fluorescence; AID 720704, 2013; 1-phosphatidylinositol 4,5-bisphosphate phosphodiesterase beta-3 (Homo sapiens), Q01970; Purified PLC-beta3, fluorogenic substrate; 370,000 tested, 0.18% active; inhibition, % at 12.2 µM;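 further: 0% = median of compound wells on plate and 100% = full blocker control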
PvdQ acylase – P. aeruginosa PvdQ acylase inhibitors, primary screen, biochemical, fluorescence, plate reader and imaging, single point; PvdQ acylase [Pseudomonas aeruginosa LESB58]; purified PvdQ acylase; inhibition, % at 10 µM; 340,000 tested, 0.063% active; AID 488965, 2010; in the data active means inhibition above about 30%, passing the limit was not always enough;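 further: 0% = vehicle neutral wells and 100% = reference inhibitor wells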
VIM-2 inh – VIM-2 metallo-beta-lactamase inhibitors, primary screen, biochemical, epi-absorbance readout, Pseudomonas aeruginosa enzyme. purified VIM-2, nitrocefin hydrolysis, epi-absorbance fluorescence. inhibition, % at 5.6 µM. 290,000 tested, 0.89% active. AID 1527, 2009;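 active means inhibition above the mean of all tested compounds plus 3 SD, cutoff set per screening run, cut at about 7.5% in these data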;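 further: red hydrolysis product quenches plate fluorescence so inhibitors raise well fluorescence; 0% = enzyme with DMSO and 100% = DMSO without enzyme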
PLCg1 ctr – PLC-gamma1 enzyme inhibitors, counter-screen for PLC-beta3 inhibitor project, biochemical, fluorescence; shares compounds with PLC-gamma1 inh; purified PLC-gamma1, fluorogenic substrate; inhibition, % at 12.3 µM; 3,300 tested, 3.1% active; AID 743258, 2014; in the data active means inhibition above about 9.5%
PLCb3 confirm – PLC-beta3 inhibitor confirmation, biochemical, fluorescence, purified enzyme. 3,300 tested, 1% active. inhibition, % at 12.3 µM. AID 743261, 2014. fluorogenic substrate fluorescence. shares compounds with PLC-gamma1 inh
The depositor's hits bear a star; . = not tested or not shown. Unless noted, no stated cut-off is given here; in the data, active means inhibition above about 11%; inactive means the rest.

SMILES | IMP-1 inh | PLC-gamma1 inh | PLCb3 inh | PvdQ acylase | VIM-2 inh | PLCg1 ctr | PLCb3 confirm
O=C(OCc1ccccc1Cl)c1cccnc1Cl | -1 | 14* | 8 | -8 | -1 | -8 | -2
CCc1ccccc1NC(=O)CN1CCN(C(=O)CCC(=O)N2CCC(c3ccccc3)=N2)CC1 | . | 13* | -1 | 4 | . | -3 | -4
CCOC(=O)CNC(=O)CSc1nnc(-c2ccccc2)n1CC | . | -1 | 0 | . | . | . | .
CCCCC1O[C@@H](C)[C@@H]2CN3CCc4c([nH]c5ccccc45)[C@@H]3C[C@@H]2N1C (stereo partly specified) | . | -69 | -95 | . | . | . | .
CCN(CC)C(=O)C[n+]1cccc(C(N)=O)c1 | -2 | 9.6* | 10 | -9 | -1 | -3 | -1
O=C1C=C(c2ccc3ncccc3c2)C[C@@H](c2ccc(Cl)cc2)C1 | . | 11* | 0 | -16 | . | 0 | -1
C=CCc1cccc(CNc2nc3ccccc3n2CCN2CCOCC2)c1O | 2 | 10* | 14* | 3 | -5 | -5 | 1
O=C(CSc1nc2ccccc2c(=O)n1-c1ccc(Cl)cc1)NNC(=S)Nc1ccccc1 | . | 1 | 4 | . | . | . | .
COc1ccc(C(=O)N2CCC(O)(c3ccc(F)cc3)CC2)cc1OC | -5 | 10* | 4 | 2 | -2 | -5 | -3
CC(C)C[C@H]1COc2cccc(F)c2S(=O)(=O)N1Cc1cn(CCC2OCCO2)nn1 | . | 1 | -1 | . | . | . | .
CC(O)CN(CCC(N)=O)CCC(N)=O (stereo unspecified) | -2 | 10* | 0 | -7 | -2 | -1 | -1
C[C@@H]1CCCN1c1cccc2c1S(=O)(=O)N(C1CC1)CCCO2 | . | -4 | -9 | . | . | . | .
CCc1ccc(C(=O)NNc2ccccc2F)cc1 | 1 | 1 | -4 | -16 | -1 | . | .
Cc1ccc(NC(=O)c2ccc3c(=O)n4c(nc3c2)CCCCC4)cc1F | -2 | -1 | -7 | -16 | 1 | . | .
CCCCNCCCOc1cc(Cl)ccc1Cl | 0 | 7 | 11* | -18 | 1 | -5 | 1
C=CCSc1nc2c(c(C3CC=CCC3)c1C#N)CCC2 (stereo unspecified) | -2 | 0 | 2 | -10 | -3 | . | .
COc1cccc(CNC(=O)Cn2c(-c3ccccc3)cc(C(C)=O)c2C)c1 | . | 0 | 0 | . | . | . | .
O=C(NCCCO)c1ccc2nc(-c3ccco3)c(-c3ccco3)nc2c1 | -1 | -263 | -372 | 11 | -3 | . | .
CCc1ccc(C(=O)NNc2cc(Cl)ccc2Cl)cc1 | -2 | 10.0* | -2 | -17 | -2 | -11 | -1
CS(=O)(=O)N1CCC(C(=O)NCc2ccc(Cl)cc2)CC1 | -3 | 12* | 0 | -14 | -3 | -8 | -3
CC(=O)c1c(C)nc2ccc([N+](=O)[O-])cc2c1-c1ccccc1 | 2 | 14* | 5 | -19 | 0 | 0 | 2
CO[C@@H]1CN(C)C(=O)c2cc(NC(=O)NC3CCCCC3)ccc2OC[C@@H](C)N(CC2CCOCC2)C[C@@H]1C | . | -3 | 5 | . | . | . | .
CCOC(=O)C1(CC2CCCCO2)CCN(S(=O)(=O)c2c(C)nn(C)c2C)CC1 (stereo unspecified) | -4 | 13* | 13* | -1 | -2 | -6 | -3
CCCN(CC)c1ncnc2[nH]ncc12 | . | 2 | 1 | -11 | . | . | .
CCOC(=O)C1=NOC(C(=O)NC2CCCC2)(C(=O)C2CC2)C1 (stereo unspecified) | . | -2 | -2 | . | . | . | .
SMILES | IMP-1 inh | PLC-gamma1 inh | PLCb3 inh | PvdQ acylase | VIM-2 inh | PLCg1 ctr | PLCb3 confirm
Cn1cccc1C(=O)OCC(=O)Nc1cccc(S(=O)(=O)N2CCOCC2)c1 | 0 | 11* | 0 | -5 | 0 | -4 | -1
COc1ccc(N2CCN(C3CCCN(C(=O)CN4CCCC4=O)C3)CC2)cc1 (stereo unspecified) | -1 | 9.8* | -7 | -13 | -3 | -5 | -4
COc1ccc(N2CCN(CCNS(=O)(=O)c3c(C(C)C)cc(C(C)C)cc3C(C)C)CC2)cc1 | . | 0 | 0 | . | . | . | .
Cc1onc(-c2ccccc2)c1NC(=O)N(CCC#N)Cc1cccs1 | -3 | 10.0* | -2 | -5 | -3 | -6 | 1
O=C1c2ccccc2C(=O)N1OCc1ccccc1[N+](=O)[O-] | -1 | 13* | 6 | -1 | -1 | 6 | 1
OC(CSc1ccccc1Cl)CN1CCN(c2ccc(F)cc2)CC1 (stereo unspecified) | -3 | 4 | 6 | 1 | -2 | . | .
COc1ccc(C(=O)O)nc1C | -1 | 0 | -1 | -12 | 1 | . | .
c1ccc(-c2nnc(SCC3CCCCO3)nc2-c2ccccc2)cc1 (stereo unspecified) | -1 | 17* | 7 | 5 | -2 | -2 | 1
COCCCNc1nc2c(c(=O)n(Cc3ccc(OC)cc3)c(=O)n2C)n1C | -1 | 10* | 3 | 1 | -1 | -2 | -10
COC(=O)[C@]12C[C@H](CC(=O)N3CCCC3)C(=O)N(Cc3ccco3)C1=C[C@H](C1CCCC1)O[C@@H]2C | . | 2 | 1 | . | . | . | .
CN(Cc1cn(CC2CCCCC2)nn1)S(=O)(=O)c1ccccc1Br | . | 0 | 1 | . | . | . | .
CN1C2=N[C@@H](c3ccccc3)CC(=O)N2/C(=C\c2ccccc2)[C@H]1c1ccccc1 | . | 5 | 1 | . | . | . | .
CC(C)(CN1CCCC1)NS(=O)(=O)c1ccc(Cl)cc1 | -2 | 0 | -4 | 20 | -3 | . | .
Cc1ccc(Cn2nnc3c(=O)[nH]c(C4CCN(S(=O)(=O)c5ccc(F)cc5)CC4)nc32)cc1 | 18* | 9.8* | 0 | -8 | -3 | -3 | -3
COc1cc(/C=C(\C#N)C(=O)c2ccc(O)c(O)c2)cc(I)c1O | . | 10* | -1 | -4 | . | -44 | -44
Cc1ccc(C)c(S(=O)(=O)N2CCC(c3nc4c(nnn4Cc4ccc(F)cc4)c(=O)[nH]3)CC2)c1 | -1 | 7 | -2 | -14 | -1 | . | .
Cc1cccc(-c2cccc3c4c([nH]c23)[C@@H]2C[C@H](N(C)C(=O)c3ccco3)[C@H]([C@H](C)O)CN2CC4)c1 | . | -119 | -152 | . | . | . | .
